Data taken from ChEMBL document CHEMBL5329156, “Discovery and development of novel substituted monohydrazides as potent antifungal agents” (RSC Med Chem, 2023).
In brackets after ≈: the same amount, converted by molar mass. Activity calls are given as the source filed them. The calls are words filed in the database; no cut-off is given here.

Key:
Cryptococcus neoformans = assay: Antifungal activity against Cryptococcus neoformans ATCC MYA-895 assessed as fungal growth inhibition by double dilution method; format: functional
Procedure, shortened: (§1)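 Broth microdilution after CLSI M27-A3/M38-A2 with minor changes. Single colony grown overnight in YPD at 35 °C, 200 rpm. Compound final range 0.06-31.3 µg/mL; incubated 48 h at 35 °C.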

[Candida] haemuloni [1] = Antifungal activity against Candida haemulonii AR Bank # 393 assessed as fungal growth inhibition by double dilution method; format: functional; conditions: Candidozyma haemuli; procedure, shortened: as §1
Aspergillus fumigatus [2] = assay: Antifungal activity against Aspergillus fumigatus NRRL 5109 assessed as fungal growth inhibition by double dilution method; format: functional
Candida duobushaemulonii [3] = assay: Antifungal activity against Candida duobushaemulonii AR Bank # 394 assessed as fungal growth inhibition by double dilution method; format: functional; conditions: Candidozyma duobushaemuli; procedure, shortened: as §1
[Candida] auris [4] = Antifungal activity against Candida auris AR Bank # 0384 assessed as fungal growth inhibition by double dilution method; format: functional; conditions: Candidozyma auris; procedure, shortened: as §1
Aspergillus terreus = assay: Antifungal activity against Aspergillus terreus ATCC MYA-3633 assessed as fungal growth inhibition by double dilution method; format: functional
Candida albicans [5] = assay: Antifungal activity against itraconazole/fluconazole susceptible Candida albicans ATCC MYA-2876 assessed as fungal growth inhibition by double dilution method; format: functional
Procedure, shortened: (§2)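 Broth microdilution after CLSI M27-A3/M38-A2 with minor modifications. A single colony was grown overnight in YPD at 35 °C with shaking at 200 rpm. Cells were mixed 1:1 with compound (final 0.06-31.3 µg/mL, from DMSO stocks) and incubated 48 h at 35 °C.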

[Candida] auris [6] = Antifungal activity against Candida auris AR Bank # 389 assessed as fungal growth inhibition by double dilution method; format: functional; conditions: Candidozyma auris; procedure, shortened: as §1
Nakaseomyces glabratus [7] = assay: Antifungal activity against Candida glabrata ATCC 22019 assessed as fungal growth inhibition by double dilution method; format: functional; procedure, shortened: as §1
Aspergillus flavus = assay: Antifungal activity against Aspergillus flavus ATCC MYA-3631 assessed as fungal growth inhibition by double dilution method; format: functional
[Candida] auris [8] = Antifungal activity against Candida auris AR Bank # 387 assessed as fungal growth inhibition by double dilution method; format: functional; conditions: Candidozyma auris; procedure, shortened: as §1
Candida albicans [9] = assay: Antifungal activity against itraconazole/fluconazole resistant Candida albicans ATCC 90819 assessed as fungal growth inhibition by double dilution method; format: functional; procedure, shortened: as §2
Candida albicans [10] = assay: Antifungal activity against Candida albicans ATCC 64124 assessed as fungal growth inhibition by double dilution method; format: functional; procedure, shortened: as §2
Candida albicans [11] = assay: Antifungal activity against itraconazole/fluconazole resistant Candida albicans ATCC MYA-1003 assessed as fungal growth inhibition by double dilution method; format: functional; procedure, shortened: as §2
Candida albicans [12] = assay: Antibiofilm activity against Candida albicans ATCC 10231 assessed as reduction in biofilm production at 1.96 to 3.9 microg/ml by biofilm formation assay; format: functional, organism-based; conditions: dose 1.96-3.9 µg/ml
Candida albicans [13] = assay: Antifungal activity against itraconazole/fluconazole resistant Candida albicans ATCC MYA-1237 assessed as fungal growth inhibition by double dilution method; format: functional; procedure, shortened: as §2
Candida albicans [14] = assay: Antifungal activity against itraconazole/fluconazole susceptible Candida albicans ATCC MYA-2310 assessed as fungal growth inhibition by double dilution method; format: functional; procedure, shortened: as §2
Candida duobushaemulonii [15] = assay: Antifungal activity against Candida duobushaemulonii AR Bank # 391 assessed as fungal growth inhibition by double dilution method; format: functional; conditions: Candidozyma duobushaemuli; procedure, shortened: as §1
[Candida] auris [16] = Antifungal activity against Candida auris AR Bank # 382 assessed as fungal growth inhibition by double dilution method; format: functional; conditions: Candidozyma auris; procedure, shortened: as §1
Kodamaea ohmeri = assay: Antifungal activity against Kodamaea ohmeri AR Bank # 396 assessed as fungal growth inhibition by double dilution method; format: functional; procedure, shortened: as §1
Candida duobushaemulonii [17] = assay: Antifungal activity against Candida duobushaemulonii AR Bank # 392 assessed as fungal growth inhibition by double dilution method; format: functional; conditions: Candidozyma duobushaemuli; procedure, shortened: as §1
Candida albicans [18] = assay: Antifungal activity against Candida albicans ATCC 10231 assessed as fungal growth inhibition by double dilution method; format: functional; procedure, shortened: as §1
[Candida] auris [19] = Antifungal activity against Candida auris AR Bank # 0390 assessed as fungal growth inhibition by double dilution method; format: functional; conditions: Candidozyma auris; procedure, shortened: as §1
Pichia kudriavzevii [20] = assay: Antifungal activity against Pichia kudriavzevii ATCC 6258 assessed as fungal growth inhibition by double dilution method; format: functional; procedure, shortened: as §1
Saccharomyces cerevisiae [21] = assay: Antifungal activity against Saccharomyces cerevisiae AR Bank # 399 assessed as fungal growth inhibition by double dilution method; format: functional; procedure, shortened: as §1
[Candida] auris [22] = Antifungal activity against Candida auris AR Bank # 386 assessed as fungal growth inhibition by double dilution method; format: functional; conditions: Candidozyma auris; procedure, shortened: as §1
Nakaseomyces glabratus [23] = assay: Antifungal activity against Candida glabrata ATCC 2001 assessed as fungal growth inhibition by double dilution method; format: functional; procedure, shortened: as §1
Pichia kudriavzevii [24] = assay: Antifungal activity against Pichia kudriavzevii AR Bank # 397 assessed as fungal growth inhibition by double dilution method; format: functional; procedure, shortened: as §1
Saccharomyces cerevisiae [25] = assay: Antifungal activity against Saccharomyces cerevisiae AR Bank # 400 assessed as fungal growth inhibition by double dilution method; format: functional; procedure, shortened: as §1
Clavispora lusitaniae = assay: Antifungal activity against Clavispora lusitaniae AR Bank # 398 assessed as fungal growth inhibition by double dilution method; format: functional; procedure, shortened: as §1
[Candida] auris [26] = Antifungal activity against Candida auris AR Bank # 383 assessed as fungal growth inhibition by double dilution method; format: functional; conditions: Candidozyma auris; procedure, shortened: as §1
[Candida] auris [27] = Antifungal activity against Candida auris AR Bank # 381 assessed as fungal growth inhibition by double dilution method; format: functional; conditions: Candidozyma auris; procedure, shortened: as §1
Aspergillus nidulans = assay: Antifungal activity against Aspergillus nidulans ATCC 38163 assessed as fungal growth inhibition by double dilution method; format: functional
[Candida] auris [28] = Antifungal activity against Candida auris AR Bank # 388 assessed as fungal growth inhibition by double dilution method; format: functional; conditions: Candidozyma auris; procedure, shortened: as §1
[Candida] haemuloni [29] = Antifungal activity against Candida haemulonii AR Bank # 395 assessed as fungal growth inhibition by double dilution method; format: functional; conditions: Candidozyma haemuli; procedure, shortened: as §1
Aspergillus fumigatus [30] = assay: Antifungal activity against Aspergillus fumigatus NRRL 163 assessed as fungal growth inhibition by double dilution method; format: functional
[Candida] auris [31] = Antifungal activity against Candida auris AR Bank # 390 assessed as fungal growth inhibition by double dilution method; format: functional; conditions: Candidozyma auris; procedure, shortened: as §1
Aspergillus fumigatus [32] = assay: Antifungal activity against Aspergillus fumigatus NRRL 6113 assessed as fungal growth inhibition by double dilution method; format: functional
[Candida] auris [33] = Antifungal activity against Candida auris AR Bank # 384 assessed as fungal growth inhibition by double dilution method; format: functional; conditions: Candidozyma auris; procedure, shortened: as §1
[Candida] auris [34] = Antifungal activity against Candida auris AR Bank # 385 assessed as fungal growth inhibition by double dilution method; format: functional; conditions: Candidozyma auris; procedure, shortened: as §1

O=C(NNc1ccc(Cl)cc1)c1ccccn1
MIC (Cryptococcus neoformans): 0.49 µg/mL (≈ 1.98 µM) | MIC ([Candida] haemuloni [1]): 0.49 µg/mL (≈ 1.98 µM) | MIC (Aspergillus fumigatus [2]): 7.8 µg/mL (≈ 31.5 µM) | MIC (Candida duobushaemulonii [3]): 0.4 µg/mL (≈ 1.61 µM) | MIC ([Candida] auris [4]): 1.95 µg/mL (≈ 7.87 µM) | MIC (Aspergillus terreus): 3.9 µg/mL (≈ 15.7 µM) | MIC (Candida albicans [5]): 1.95 µg/mL (≈ 7.87 µM) | MIC ([Candida] auris [6]): 0.98 µg/mL (≈ 3.96 µM) | MIC (Nakaseomyces glabratus [7]): 3.9 µg/mL (≈ 15.7 µM) | MIC (Aspergillus flavus): 31.3 µg/mL (≈ 126 µM) | MIC ([Candida] auris [8]): 1.95 µg/mL (≈ 7.87 µM) | MIC (Candida albicans [9]): 0.24 µg/mL (≈ 0.969 µM) | MIC (Candida albicans [10]): 0.98 µg/mL (≈ 3.96 µM) | MIC (Candida albicans [11]): 0.98 µg/mL (≈ 3.96 µM) | Activity (Candida albicans [12]): Active | MIC (Candida albicans [13]): 0.98 µg/mL (≈ 3.96 µM) | MIC (Candida albicans [14]): 0.98 µg/mL (≈ 3.96 µM) | MIC (Candida duobushaemulonii [15]): 0.98 µg/mL (≈ 3.96 µM) | MIC ([Candida] auris [16]): 3.9 µg/mL (≈ 15.7 µM) | MIC (Kodamaea ohmeri): 0.24 µg/mL (≈ 0.969 µM) | MIC (Candida duobushaemulonii [17]): 0.98 µg/mL (≈ 3.96 µM) | MIC (Candida albicans [18]): 0.12 µg/mL (≈ 0.484 µM) | MIC ([Candida] auris [19]): 1.95 µg/mL (≈ 7.87 µM) | MIC (Pichia kudriavzevii [20]): 1.95 µg/mL (≈ 7.87 µM) | MIC (Saccharomyces cerevisiae [21]): 0.98 µg/mL (≈ 3.96 µM) | MIC ([Candida] auris [22]): 0.98 µg/mL (≈ 3.96 µM) | MIC (Nakaseomyces glabratus [23]): 1.95 µg/mL (≈ 7.87 µM) | MIC (Pichia kudriavzevii [24]): 0.24 µg/mL (≈ 0.969 µM) | MIC (Saccharomyces cerevisiae [25]): 0.98 µg/mL (≈ 3.96 µM) | MIC (Clavispora lusitaniae): 0.98 µg/mL (≈ 3.96 µM) | MIC ([Candida] auris [26]): 1.95 µg/mL (≈ 7.87 µM) | MIC ([Candida] auris [27]): 1.95 µg/mL (≈ 7.87 µM) | MIC (Aspergillus nidulans): 0.49 µg/mL (≈ 1.98 µM) | MIC ([Candida] auris [28]): 1.95 µg/mL (≈ 7.87 µM) | MIC ([Candida] haemuloni [29]): 0.12 µg/mL (≈ 0.484 µM) | MIC (Aspergillus fumigatus [30]): > 31.3 µg/mL | MIC ([Candida] auris [31]): 1.95 µg/mL (≈ 7.87 µM) | MIC (Aspergillus fumigatus [32]): 15.6 µg/mL (≈ 63 µM) | MIC ([Candida] auris [33]): 1.95 µg/mL (≈ 7.87 µM) | MIC ([Candida] auris [34]): 1.95 µg/mL (≈ 7.87 µM)

COc1ccc(NNC(=O)c2ccccn2)cc1
MIC (Cryptococcus neoformans): 0.49 µg/mL (≈ 2.01 µM) | MIC ([Candida] haemuloni [1]): 0.49 µg/mL (≈ 2.01 µM) | MIC (Aspergillus fumigatus [2]): > 31.3 µg/mL | MIC (Candida duobushaemulonii [3]): 0.98 µg/mL (≈ 4.03 µM) | MIC ([Candida] auris [4]): 3.9 µg/mL (≈ 16 µM) | MIC (Aspergillus terreus): 31.3 µg/mL (≈ 129 µM) | MIC (Candida albicans [5]): 1.95 µg/mL (≈ 8.02 µM) | MIC ([Candida] auris [6]): 0.24 µg/mL (≈ 0.987 µM) | MIC (Nakaseomyces glabratus [7]): 3.9 µg/mL (≈ 16 µM) | MIC (Aspergillus flavus): > 31.3 µg/mL | MIC ([Candida] auris [8]): 0.49 µg/mL (≈ 2.01 µM) | MIC (Candida albicans [9]): 0.49 µg/mL (≈ 2.01 µM) | MIC (Candida albicans [10]): 0.98 µg/mL (≈ 4.03 µM) | MIC (Candida albicans [11]): 0.98 µg/mL (≈ 4.03 µM) | Activity (Candida albicans [12]): Active | MIC (Candida albicans [13]): 0.98 µg/mL (≈ 4.03 µM) | MIC (Candida albicans [14]): 0.98 µg/mL (≈ 4.03 µM) | MIC (Candida duobushaemulonii [15]): 0.98 µg/mL (≈ 4.03 µM) | MIC ([Candida] auris [16]): 1.95 µg/mL (≈ 8.02 µM) | MIC (Kodamaea ohmeri): 0.49 µg/mL (≈ 2.01 µM) | MIC (Candida duobushaemulonii [17]): 0.98 µg/mL (≈ 4.03 µM) | MIC (Candida albicans [18]): 0.12 µg/mL (≈ 0.493 µM) | MIC ([Candida] auris [19]): 0.12 µg/mL (≈ 0.493 µM) | MIC (Pichia kudriavzevii [20]): 0.49 µg/mL (≈ 2.01 µM) | MIC (Saccharomyces cerevisiae [21]): 1.95 µg/mL (≈ 8.02 µM) | MIC ([Candida] auris [22]): 0.24 µg/mL (≈ 0.987 µM) | MIC (Nakaseomyces glabratus [23]): 0.98 µg/mL (≈ 4.03 µM) | MIC (Pichia kudriavzevii [24]): 0.49 µg/mL (≈ 2.01 µM) | MIC (Saccharomyces cerevisiae [25]): 0.98 µg/mL (≈ 4.03 µM) | MIC (Clavispora lusitaniae): 0.98 µg/mL (≈ 4.03 µM) | MIC ([Candida] auris [26]): 1.95 µg/mL (≈ 8.02 µM) | MIC ([Candida] auris [27]): 1.95 µg/mL (≈ 8.02 µM) | MIC (Aspergillus nidulans): 0.49 µg/mL (≈ 2.01 µM) | MIC ([Candida] auris [28]): 0.49 µg/mL (≈ 2.01 µM) | MIC ([Candida] haemuloni [29]): 0.49 µg/mL (≈ 2.01 µM) | MIC (Aspergillus fumigatus [30]): > 31.3 µg/mL | MIC ([Candida] auris [31]): 0.12 µg/mL (≈ 0.493 µM) | MIC (Aspergillus fumigatus [32]): 31.3 µg/mL (≈ 129 µM) | MIC ([Candida] auris [33]): 3.9 µg/mL (≈ 16 µM) | MIC ([Candida] auris [34]): 0.98 µg/mL (≈ 4.03 µM)
